# Bioassay records as filed in PubChem.
# Mdm2 MdmX PPI: human Mdm2/MdmX binding inhibition | SaOS-2 split-luciferase Mdm2/MdmX complementation, luminescence | O15151+Q00987 | actives 3% (n = 330,000) | inhibition, % at 8 µM;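 active = inhibition of at least 50% at 8 µM in the primary screen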
# UPR XBP1 act: adaptive UPR (XBP1) activation | CHO-XBP1 luciferase reporter, IRE1-XBP1 UPR activation, luminescence; percent of tunicamycin response, DMSO as zero | activation, % at 20 µM | actives 0.33% (n = 330,000) | AID 463104;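 active = versus positive control, 20 µM dose yields 30% or more activation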;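 also: 100% = tunicamycin at 10 µg/mL and 0% = DMSO only wells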
#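 Material: CHO cell line with stable XBP1 luciferase reporter; buffer or medium: F12 medium containing 10% fetal bovine serum; compound: single point, 20 µM final compound, 1% DMSO; incubation: 6 h treatment, 37 °C; measured by: glow luminescence from Steady-Glo reagent; evaluation: activation, % of tunicamycin; control set: tunicamycin high, DMSO low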
# UPR CHOP act: apoptotic UPR (CHOP) activation. CHO-CHOP luciferase reporter, luminescence; percent of tunicamycin response over DMSO baseline. activation, % at 10 µM. actives 0.34% (n = 330,000);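 active = at 10 µM dose, activation of 40% or more, normalized to positive control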;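 also: 100% = tunicamycin at 10 µg/mL and 0% = DMSO alone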
#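 measured by = luciferase luminescence | assay system = CHO-CHOP cells, stable luciferase reporter of PERK-eIF2a-CHOP signalling | amount = 500 reporter cells seeded per well | timing = 6 h compound exposure at 37 °C after overnight seeding | controls = positive tunicamycin 10 µg/mL, negative DMSO alone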
# UBC13 inh: human UBC13 polyubiquitination inhibition | P61088 | UBC13 polyubiquitin chain formation, TR-FRET | actives 0.47% (n = 330,000) | inhibition, % at 20 µM; in the data active = inhibition above about 45%, passing the limit was not always enough
# Target sequence (P61088 whole entry, looked up): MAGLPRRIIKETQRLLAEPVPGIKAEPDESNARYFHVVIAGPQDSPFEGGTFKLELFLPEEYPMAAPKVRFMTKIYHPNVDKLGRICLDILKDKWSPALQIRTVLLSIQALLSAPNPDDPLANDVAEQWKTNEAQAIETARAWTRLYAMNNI
# Apaf1 inhib: inhibitors of human Apaf-1 apoptosome; AID 489030; reconstituted apoptosome caspase-3 activity, DEVD-Rh110 fluorescence; inhibition, % at 20 µM; actives 0.71% (n = 330,000); O14727; active = inhibition of at least 40% at 20 µM;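 also: plate controls were DMSO wells for no effect and DEVD-CHO caspase inhibitor wells for full effect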
#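 Medium: Hepes buffer, pH 7.5 / System: biochemical Apaf-1 apoptosome reconstitution / Measured by: Rh110 fluorescence, excitation 480 nm, emission 540 nm / Times: compound with Apaf-1, dATP, procaspase-3 30 min, then 50 min reaction, room temperature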
# Mdm2-MdmX conf: human Mdm2/MdmX binding inhibition, confirmed | shares compounds with Mdm2 MdmX PPI | luminescent assay | inhibition, % at 8 µM | actives 55% (n = 10,000); in the data active = inhibition above about 40%
# Full FLuc ctr: counter-screen for Mdm2/MdmX inhibitors: full-length luciferase; shares compounds with Mdm2 MdmX PPI; SaOS-2 full-length luciferase counterscreen, luminescence; inhibition, % at 8 µM; actives 77% (n = 6,200); AID 504607;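 active = mean inhibition at 8 µM reaching about 37%, which flags the compound as non-specific, limit read from the data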;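 also: p53-null SaOS-2 cells with luciferase driven by a doxycycline-inducible promoter; compound on cells about two nights before reading with doxycycline added after day one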
# Numbers without * were called inactive; i = inactive; u = inconclusive; x = no result shown. Shown are actives, neighbours in structure and some others; about 4.1% of the full set was active somewhere.
SMILES,Mdm2 MdmX PPI,UPR XBP1 act,UPR CHOP act,UBC13 inh,Apaf1 inhib,Mdm2-MdmX conf,Full FLuc ctr
CCC(=NCCc1c(C)[nH]c2ccc(OC(F)(F)F)cc12)C1=C(O)CC(c2ccccc2)CC1=O (stereo unspecified),66*,13,2,-6,0,64*,73*
CN(C)/C=C/C(=O)c1ccc2noc(-c3cccc(F)c3)c2c1,53*,0,0,-4,11,26,x
COc1ccc(Cl)cc1N(C(=O)Nc1cccc(Cl)c1)C1=NCC(C)S1 (stereo unspecified),-23,0,1,-8,-3,x,x
O=C(CS(=O)(=O)Cc1ccccc1)NCc1ccccc1Cl,-10,-4,3,8,-3,x,x
C[C@H]1CC[C@H]2C(=O)N3[C@H](c4ccccc4Br)[C@@H](C)CC[C@H]3C(=O)N2[C@@H]1c1ccccc1Br,79*,16,4,-1,21,51*,68*
COc1ccccc1-c1cc(C(=O)N/N=C/c2sccc2C)c2ccccc2n1,46,-5,-2,-13,6,x,x
COc1cc(NC(=O)c2cc(S(=O)(=O)N3CCCCC3)ccc2N2CCOCC2)cc(OC)c1,13,-1,1,6,21,x,x
O=C(Oc1c(Cl)cc(Cl)c2cccnc12)c1cccs1,76*,3,0,4,21,57*,32
Cc1cc(C)c(C)c(S(=O)(=O)N2CCN(C(=O)c3ccccc3OCc3c(C)noc3C)CC2)c1C,-2,2,0,-6,26,x,x
O=C(c1cccc(COc2cccc3ccccc23)c1)N1CCCC1,50*,2,6,9,30,24,x
COc1ccc([N+](=O)[O-])cc1NCc1ccccc1,70*,5,3,-12,21,39,98*
COc1cc(Br)c(/C=C/c2ccc3cccc(O)c3n2)cc1OC,74*,3,5,-8,13,52*,47*
CCN(CC)CCCN(Cc1cc2ccc(C)c(C)c2[nH]c1=O)C(=O)NC1CCCCC1,61*,-1,0,1,-4,50*,74*
Cc1cc(OCCCC(=O)Nc2cccc(-n3cnnn3)c2)ccc1Cl,17,-2,-1,6,25,x,x
Nc1[nH]nc2nc(NCc3ccccc3)c3c(c12)CCN(Cc1ccccc1)C3,53*,-4,-1,2,6,20,x
CC(=O)N1CCC2(CC1)C/C(=N\NC(=S)Nc1ccccc1F)c1cc(O)ccc1O2,67*,-2,2,4,-6,32,96*
O=C(Cc1c(C(=O)O)[nH]c2ccccc12)NCCN1CCN(c2ccccc2F)CC1,-3,1,0,-14,7,x,x
COc1ccc(-n2c(=S)[nH]c3cc(C(=O)N4CCN(c5ccccc5)CC4)ccc3c2=O)c(OC)c1,-17,-1,3,-4,15,x,x
COc1ccc(CN(CCC(c2ccc(F)cc2)C2CCOC(C)(C)C2)C(=O)c2ccco2)cc1 (stereo unspecified),76*,7,6,8,12,53*,131*
CCc1c(C(=O)c2ccc(Cl)cc2)oc2c(C)c3oc(=O)cc(C)c3cc12,59*,8,1,-3,11,15,x
COc1ccc2nc(N/C(N)=N/C(=S)Nc3cccc(C)c3)nc(C)c2c1,37,0,0,-3,8,x,x
CCN1/C(=C/c2ccc3cc(C)ccc3[n+]2CC)Sc2ccccc21,97*,-5,-7,i,37,95*,8
CCn1c(SCC(=O)Nc2oc(-c3ccccc3)c(-c3ccccc3)c2C#N)nnc1-c1cc(OC)cc(OC)c1,-12,0,1,1,8,x,x
CC1CN(S(=O)(=O)c2ccc(C(=O)Nc3nnc(-c4ccc5c(c4)CCCC5)o3)cc2)CC(C)O1 (stereo unspecified),67*,0,5,-85,28,32,59*
O=C(Nc1ccc(Cl)c(Cl)c1)Nc1nnc(CSc2ccccc2)s1,95*,7,7,-2,-10,77*,50*
SMILES,Mdm2 MdmX PPI,UPR XBP1 act,UPR CHOP act,UBC13 inh,Apaf1 inhib,Mdm2-MdmX conf,Full FLuc ctr
Cc1cc(Br)ccc1NC(=O)c1sc2ncnc(N3CCN(c4ccccn4)CC3)c2c1C,59*,-2,0,u,11,49*,59*
Cc1cc(=O)[nH]c2c(C)cc(S(=O)(=O)N3CCOCC3)cc12,11,-2,0,4,-12,x,x
CCC1=Nc2cc(C(=O)NCCCOC)ccc2Sc2ccccc21,48,5,0,2,3,x,x
O=C(N/N=C/c1sc2ccccc2c1O)c1ccccc1,68*,3,0,-54,10,67*,41*
COc1cccc(OCC(O)CN2CCC(CN3C(=O)c4cccc5cccc(c45)C3=O)CC2)c1 (stereo unspecified),0,-3,-1,26,11,x,x
Cc1cc(C(=O)OCC(=O)N2CCC(c3ccccc3)=N2)ccc1[N+](=O)[O-],26,0,0,-5,4,x,x
Nc1c(N(C(=O)Nc2ccc(Cl)c(Cl)c2)C2CCCC2)c(=O)[nH]c(=O)n1Cc1ccccc1,78*,-3,0,-17,3,18,x
CCOC(=O)c1nn(-c2ccc(Br)cc2)cc1C(=O)c1cccc2ccccc12,62*,-1,2,-9,4,5,x
COc1ccc(C(=O)Oc2c(CN3CCOCC3)cc(Cl)c3cccnc23)cc1,55*,-1,0,-4,3,35,43*
COc1cccc(Nc2nc(NCCO)c3ccccc3n2)c1,65*,11,6,28,4,62*,28
Cc1ccc(O)c(CNc2nc3ccccc3n2C(C)C)c1,5,-1,1,12,6,x,x
O=C(Nc1ccc(NC(=O)c2sc3ccccc3c2Cl)cc1)c1ccco1,77*,-1,2,-17,8,30,46*
C=CCN(Cc1ccc(Cl)s1)C(=O)c1cc(S(=O)(=O)N2CCOCC2)ccc1F,-12,-4,2,11,11,x,x
O=C(Nc1nc2ccccc2s1)c1ccc(N2CCCCC2)c([N+](=O)[O-])c1,-42,3,3,-21,7,x,x
COCCN(Cc1ccccc1)C(=O)c1c(C)nn(-c2ccccc2)c1C,-10,0,1,14,-16,x,x
O=C(COC(=O)CCCNC(=O)c1ccc(Cl)cc1)NC1CC1,-24,1,1,6,0,x,x
Cc1ccc(OCC(=O)Nc2ccc(N3CCCC3)cc2)cc1C,9,-3,-1,9,30,x,x
CC(=O)Nc1ccc(-c2cc(-c3ccccc3)nc(-c3ccccc3)n2)cc1,56*,10,0,6,3,47*,92*
